High-throughput results deposited in PubChem by several laboratories.
Hep lipid drop = modulators of hepatic lipid droplet formation; AML12 mouse hepatocytes, oleate lipid droplets, BODIPY imaging; inhibition, % at 6.5 µM; actives 0.4% (n = 240,000);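 active = lipid droplet intensity inhibited by at least 50%, with more than 500 cells counted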
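Test system: AML12 hepatocytes (mouse); reagent: oleate loading, 100 µM; dosing: one dose, 6.5 µM compound; incubation: overnight exposure; signal: fluorescence imaging, 20x objective, two fields per well; read-out basis: % inhibition of corrected integrated BODIPY droplet signal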
TMEM16A act = activators or potentiators of mouse TMEM16A chloride channel. Q8BHY3. HEK293 TMEM16A/YFP-H148Q/I152L, iodide quench fluorescence; stronger effect = lower value. B-score at 10 µM. actives 0.3% (n = 340,000). AID 623877;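 active = fluorescence-ratio B-score plate-corrected deviation score at least 3 library SD below zero, with starting fluorescence score within 5 deviations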;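 note: channel opened by trigger with iodide after compound preincubation; score built on the fluorescence ratio of max minus min over baseline; more negative score means more quench and so TMEM16A activation or potentiation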
Target sequence (Q8BHY3 whole entry, looked up): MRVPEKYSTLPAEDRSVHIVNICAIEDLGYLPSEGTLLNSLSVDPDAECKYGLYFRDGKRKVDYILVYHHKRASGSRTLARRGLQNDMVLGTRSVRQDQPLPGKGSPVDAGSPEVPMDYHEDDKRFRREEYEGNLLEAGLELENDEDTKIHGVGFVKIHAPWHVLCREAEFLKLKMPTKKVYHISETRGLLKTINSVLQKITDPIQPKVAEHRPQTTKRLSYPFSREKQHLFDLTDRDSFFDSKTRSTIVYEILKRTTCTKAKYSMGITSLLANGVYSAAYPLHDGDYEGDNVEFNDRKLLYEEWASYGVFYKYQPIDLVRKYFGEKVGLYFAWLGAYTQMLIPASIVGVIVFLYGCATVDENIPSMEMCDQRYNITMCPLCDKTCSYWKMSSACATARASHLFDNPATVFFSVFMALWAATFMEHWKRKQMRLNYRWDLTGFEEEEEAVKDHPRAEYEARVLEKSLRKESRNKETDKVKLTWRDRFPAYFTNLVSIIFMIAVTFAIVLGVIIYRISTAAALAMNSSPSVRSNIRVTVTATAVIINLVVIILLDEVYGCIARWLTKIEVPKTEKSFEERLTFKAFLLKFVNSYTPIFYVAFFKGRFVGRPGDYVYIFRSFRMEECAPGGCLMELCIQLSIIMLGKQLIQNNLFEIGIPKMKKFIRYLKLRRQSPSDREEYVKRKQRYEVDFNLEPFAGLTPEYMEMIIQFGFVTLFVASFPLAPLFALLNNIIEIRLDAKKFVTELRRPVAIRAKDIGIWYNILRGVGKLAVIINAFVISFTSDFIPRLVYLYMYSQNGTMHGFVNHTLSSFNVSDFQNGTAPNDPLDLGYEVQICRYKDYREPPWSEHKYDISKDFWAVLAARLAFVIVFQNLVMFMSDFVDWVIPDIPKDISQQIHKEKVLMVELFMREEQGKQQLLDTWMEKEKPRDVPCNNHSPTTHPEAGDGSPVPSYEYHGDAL
CHOP inhibitor = blocks CHOP induction under ER stress. CHO-K1 CHOP-promoter luciferase, tunicamycin-induced, 15-18 h. inhibition, % at 10 µM. actives 3.8% (n = 220,000). AID 2732;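 active = compounds that reduced the stress-induced luciferase reporter signal by more than about 70% of percent inhibition, limit read from the data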;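 note: 0% = tunicamycin plus vehicle and 100% = wells without tunicamycin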
CHOP UPR activ = apoptotic UPR (CHOP) activation; CHO-CHOP luciferase reporter, luminescence; percent of tunicamycin response over DMSO baseline; activation, % at 10 µM; actives 0.34% (n = 330,000); AID 449763;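 active = at 10 µM dose, activation of 40% or more, normalized to positive control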;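 note: 100% = tunicamycin at 10 µg/mL and 0% = DMSO alone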
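System: CHO CHOP reporter cells. Amount: 500 cells per well. Buffer or medium: F12 medium, 10% FBS. Compound dosing: one dose, 10 µM in 0.5% DMSO. Incubation: 6 h compound exposure at 37 °C after overnight seeding. Technique: Steady-Glo luciferase luminescence. Benchmarks: tunicamycin and DMSO controls.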
XBP1 UPR activ = activators of adaptive arm of unfolded protein response (XBP1); CHO-XBP1 luciferase reporter, IRE1-XBP1 UPR activation, luminescence; percent of tunicamycin response, DMSO as zero; activation, % at 20 µM; actives 0.33% (n = 330,000);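 active = versus positive control, 20 µM dose yields 30% or more activation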;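 note: 100% = tunicamycin at 10 µg/mL and 0% = DMSO only wells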
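Assay system: CHO-XBP1 luciferase reporter cells; Schedule: 6 h treatment, 37 °C; Detection: glow luminescence from Steady-Glo reagent; Benchmarks: high control tunicamycin 10 µg/mL final, low control DMSO vehicle only.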
ANO1 block = mouse TMEM16A channel inhibition, primary screen. actives 1.2% (n = 310,000). HEK293 TMEM16A/YFP iodide influx fluorescence, ionomycin. Q8BHY3. normalized B-score (activity score, 25-100; higher = stronger inhibition) at 10 µM;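 active = ratio plate-corrected score three or more library SD toward inhibition, starting fluorescence score within five deviations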;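 note: score derived from kinetic fluorescence span divided by baseline fluorescence per well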
TMEM16A reconf = re-confirmation of mouse TMEM16A chloride channel inhibitors. shares compounds with ANO1 block. HEK293 TMEM16A/YFP-H148Q, iodide quench fluorescence; ionomycin added to raise cell calcium. inhibition, % at 10 µM. actives 39% (n = 2,300). AID 652189;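 active = mean duplicate percent inhibition, scaled so buffer wells are 0 and the reference blocker 100, over three buffer SD above buffer mean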
HEK293 Ca mobil = alters calcium mobilization in TMEM16A HEK293 cells, counter-screen; TMEM16A/YFP HEK293, Fluo4 calcium mobilization; actives 2% (n = 2,300); shares compounds with ANO1 block; AID 652231; calcium response (% of ionomycin), % at 10 µM;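 active = duplicate-averaged calcium signal over 20% of the ionomycin maximum, relative to buffer baseline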;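 note: each well's signal is peak minus trough fluorescence divided by its pre-addition baseline; 0% = buffer wells and 100% = ionomycin wells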
Parental YFP cnt = acts in parental YFP-HEK293 cells lacking TMEM16A, counter-screen | YFP ratio F(max-min)/F0 at 10 µM | shares compounds with ANO1 block | iodide YFP quench, ionomycin | 2,300 tested, under 10 active;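 active = yellow fluorescent protein signal ratio exceeding the buffer control mean by over 5 SD of those controls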;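 note: ratio is mean of duplicate wells from kinetic YFP trace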
ClC-1 inh = selectivity of TMEM16A inhibitors: inhibition of rat ClC-1 chloride channel; shares compounds with ANO1 block; CHO ClC-1-YFP, iodide influx fluorescence quench; iodide control reads 0, buffer control 100; ratio percent, % at 10 µM; 2,300 tested, under 10 active; AID 652236;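 active = duplicate-mean ratio percent above the mean of iodide-only control wells, which defines zero, plus 5 of their SD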;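 note: higher percent means stronger block of ClC-1 iodide influx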
An asterisk follows results filed as active; i = inactive; nt = not tested or not shown. The list is not random: actives were taken first. Their share in the collection is about 4.2%.

SMILES | Hep lipid drop | TMEM16A act | CHOP inhibitor | CHOP UPR activ | XBP1 UPR activ | ANO1 block | TMEM16A reconf | HEK293 Ca mobil | Parental YFP cnt | ClC-1 inh
COc1ccc(-c2c3c(nc4sc5c(Cl)nc(C)nc5c24)CCC3)cc1 | 13.4 | i | -38.5 | 27.6 | 4.0 | 100* | i | i | -1.25 | -7.0
O=C(NCCN1CCC(Cc2ccccc2)CC1)C1CCCN(S(=O)(=O)c2cnc[nH]2)C1 (stereo not given) | nt | i | 2.5 | 2.7 | -1.4 | i | nt | nt | nt | nt
C=CS(=O)(=O)c1c2cc(OC)ccc2nc2ccc(OC)cc12 | nt | i | nt | nt | nt | nt | nt | nt | nt | nt
N#Cc1c(NC(=O)CSc2ncccn2)oc(-c2ccccc2)c1-c1ccccc1 | nt | i | nt | 0.0 | -0.6 | i | nt | nt | nt | nt
O=C(c1cccc(COc2ccc(Cl)cc2Cl)c1)N1CCN(c2ccccn2)CC1 | -10.2 | i | 38.4 | -1.5 | 1.8 | 100* | i | i | -1.16 | -14.0
Cc1ccn(-c2cc(O)c(-n3ccc(C)n3)cc2O)n1 | 27.1 | i | 15.4 | 2.4 | -5.9 | i | nt | nt | nt | nt
Cc1ccc(S(=O)(=O)Oc2ccccc2/C=C2/SC(=O)NC2=O)cc1 | 8.7 | i | 6.3 | 0.3 | 3.2 | 25* | i | i | -0.899 | -11.0
CN(C)S(=O)(=O)c1cccc(N=c2scc(-c3ccc4c(c3)NC(=O)CO4)n2CC2CCCO2)c1 (stereo not given) | 29.3 | i | 4.3 | 1.4 | -3.8 | i | nt | nt | nt | nt
CCOc1ccc(CC(=O)OCc2cc(=O)n3cc(Br)ccc3n2)cc1 | 12.3 | i | 4.8 | -0.2 | -0.8 | i | nt | nt | nt | nt
Cc1nn(C)c(C)c1NC(=O)CSc1nc(Cc2ccccc2)nc2c1cnn2-c1ccccc1 | nt | nt | nt | -2.0 | 0.5 | i | nt | nt | nt | nt
N/C(=N\OC(=O)c1cccc(F)c1)c1ccccc1 | nt | i | -16.5 | 0.3 | -1.4 | 25* | i | i | -0.899 | -9.0
Cc1ccc(OCC(=O)Nc2ccncc2)c(C)c1 | nt | i | nt | 2.5 | -5.1 | 25* | i | i | -1.29 | -9.5
Cc1ccc(S(=O)(=O)N2CCOCC2)cc1NS(=O)(=O)c1ccc(F)c(F)c1 | nt | i | nt | -0.9 | 2.5 | nt | nt | nt | nt | nt
CCOC(=O)c1oc2ccc(S(=O)(=O)Nc3ccc4c(c3)n(C)c(=O)n4C)cc2c1C | -110.0 | i | nt | 4.8 | -3.2 | 25* | i | i | -1.27 | -11.0
COc1cc(OC)cc(OC(=O)C2CCN(C(=O)c3ccc(F)cc3)CC2)c1 | nt | i | nt | -0.7 | -0.8 | i | nt | nt | nt | nt
COc1cc(NS(=O)(=O)c2ccc(Br)s2)cc(OC)c1 | 10.8 | i | 24.6 | 1.1 | 1.3 | 25* | 32.0%* | i | -0.984 | -6.5
Cc1ccc(C(=O)CSc2nc(C(C)C)nc3ccccc23)cc1 | -17.7 | i | -4.7 | 2.7 | 1.4 | 100* | i | i | -0.967 | -13.0
CCn1cc(/C=C(\NC(=O)c2ccc(C)cc2)C(=O)NCCCN2CCOCC2)c2ccccc21 | 3.3 | i | nt | -1.3 | -4.3 | nt | nt | nt | nt | nt
Cc1cc(/C=C2\C(=N)N3N=C(C(C)C)SC3=NC2=O)c(C)n1Cc1ccccc1 | 2.5 | i | 3.4 | -1.4 | -4.2 | i | nt | nt | nt | nt
CCCSc1ncnc2c1oc1ccccc12 | nt | i | 32.0 | 3.8 | 4.1 | i | nt | nt | nt | nt
Cc1nn(C)cc1C(C)NC(=O)c1cc(COc2ccc(F)c(F)c2)on1 (stereo not given) | -4.4 | i | nt | 0.6 | -3.9 | i | nt | nt | nt | nt
